Experiment [1] concerns the target Telomerase reverse transcriptase (Homo sapiens, UniProt O14746). Briefly: Inhibitory activity against telomerase. Put shortly: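 Modified TRAP with extract from exponentially growing A2780 ovarian carcinoma cells. Telomerase then inactivated at 80 °C for 5 min, CX primer and Taq added, 31 PCR cycles. Products analysed by denaturing PAGE with phosphorimaging/autoradiography, or by filter scintillation counting.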

Experiment [2] relates to CH1. Briefly: Cytotoxicity measured in human ovarian cell line CH1 using sulforhodamine B (SRB) assay. Type of experiment: functional, cell-based. Put shortly: (§1)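 SRB growth-inhibition assay in human ovarian carcinoma cells: 3000–6000 cells/well attached overnight, then salts (dissolved at 500 μM in water) added in quadruplicate at final 0.05, 0.25, 1, 5 and 25 μM. After 96 h, cells fixed with ice-cold 10% TCA and stained with 0.4% SRB. Mean A540 expressed as % of untreated control; IC50 = concentration giving 50% growth inhibition.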

Experiment [3] concerns the target DNA polymerase I, thermostable (Thermus aquaticus) (UniProt P19821). The experiment in a line: Inhibitory activity against taq polymerase at 10 uM; No inhibition.
The test system of experiment [4] is A2780. The experiment in a line: Cytotoxicity activity of the compound was measured in human ovarian cell line A2780 using sulforhodamine B (SRB) assay. Type of experiment: functional, cell-based. Summed up:
as §1
In general terms: In SRB staining, fixed cells bind dye roughly in proportion to their protein.

The test system of experiment [5] is SK-OV-3. The experiment in a line: Cytotoxicity measured in human ovarian cell line SKOV-3 using sulforhodamine B (SRB) assay. Type of experiment: functional, cell-based. Put shortly:
as §1

Experiment [6] addresses DNA polymerase I, thermostable (Thermus aquaticus) (UniProt P19821). Briefly: Inhibitory activity against taq polymerase at 20 uM; No inhibition.
The target is the same in experiment [7]. The experiment in a line: Inhibitory activity against taq polymerase at 50 uM; No inhibition.
Experiment [8] has as its system SK-OV-3. The experiment in a line: Cytotoxicity activity was measured in human ovarian cell line SKOV-3 using sulforhodamine B (SRB) assay. The experiment is classed as functional, cell-based. Summed up: as §1
Experiment [9] has as its target DNA polymerase I, thermostable (Thermus aquaticus) (UniProt P19821). The experiment in a line: Inhibitory activity against taq polymerase at 50 uM; Slight.
Experiment [10] concerns A2780. Briefly: Cytotoxicity measured in human ovarian cell line A2780 using sulforhodamine B (SRB) assay. The experiment is classed as functional, cell-based. Summed up: as §1
For experiment [11], the system named is CH1. Briefly: Cytotoxicity activity was measured in human ovarian cell line CH1 using sulforhodamine B (SRB) assay. Type of experiment: functional, cell-based. Put shortly:
as §1

In experiment [12] the target is DNA polymerase I, thermostable (Thermus aquaticus) (UniProt P19821). Briefly: Inhibitory activity against taq polymerase at 50 uM; Significant.
Sequence of DNA polymerase I, thermostable (Thermus aquaticus) (P19821 whole entry): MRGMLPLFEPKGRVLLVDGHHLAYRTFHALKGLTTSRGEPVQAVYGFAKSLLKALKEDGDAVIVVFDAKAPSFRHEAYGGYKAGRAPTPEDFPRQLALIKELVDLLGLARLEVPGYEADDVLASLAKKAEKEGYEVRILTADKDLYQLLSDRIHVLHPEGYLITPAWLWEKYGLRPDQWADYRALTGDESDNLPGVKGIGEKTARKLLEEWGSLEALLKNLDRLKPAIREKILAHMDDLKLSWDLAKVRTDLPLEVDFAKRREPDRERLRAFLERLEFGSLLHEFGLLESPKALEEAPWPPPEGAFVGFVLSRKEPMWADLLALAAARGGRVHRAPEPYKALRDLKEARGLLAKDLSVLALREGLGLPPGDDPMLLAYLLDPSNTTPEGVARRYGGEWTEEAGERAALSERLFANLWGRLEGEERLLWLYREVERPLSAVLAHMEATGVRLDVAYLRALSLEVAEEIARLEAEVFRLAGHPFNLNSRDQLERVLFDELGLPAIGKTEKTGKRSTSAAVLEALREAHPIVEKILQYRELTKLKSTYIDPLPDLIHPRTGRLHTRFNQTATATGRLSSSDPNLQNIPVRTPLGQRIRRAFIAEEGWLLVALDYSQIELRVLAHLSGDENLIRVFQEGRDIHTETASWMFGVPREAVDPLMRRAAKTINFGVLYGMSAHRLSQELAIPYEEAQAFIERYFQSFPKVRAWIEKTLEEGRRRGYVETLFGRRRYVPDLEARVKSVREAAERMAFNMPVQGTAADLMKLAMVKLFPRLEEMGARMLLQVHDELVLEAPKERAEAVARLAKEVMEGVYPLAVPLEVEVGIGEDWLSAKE

In ChEMBL document CHEMBL1132274, “2,7-Disubstituted amidofluorenone derivatives as inhibitors of human telomerase” (J Med Chem, 1999) one finds IC50 and inhibition data, which are given here for 3 compounds.

The source made the active and inactive calls. No cut-off for these calls is given here.

As usually defined, the IC50 is the concentration that inhibits the measured activity by half. Read a low IC50 as inhibition by little substance.

Sequence of Telomerase reverse transcriptase (O14746 whole entry): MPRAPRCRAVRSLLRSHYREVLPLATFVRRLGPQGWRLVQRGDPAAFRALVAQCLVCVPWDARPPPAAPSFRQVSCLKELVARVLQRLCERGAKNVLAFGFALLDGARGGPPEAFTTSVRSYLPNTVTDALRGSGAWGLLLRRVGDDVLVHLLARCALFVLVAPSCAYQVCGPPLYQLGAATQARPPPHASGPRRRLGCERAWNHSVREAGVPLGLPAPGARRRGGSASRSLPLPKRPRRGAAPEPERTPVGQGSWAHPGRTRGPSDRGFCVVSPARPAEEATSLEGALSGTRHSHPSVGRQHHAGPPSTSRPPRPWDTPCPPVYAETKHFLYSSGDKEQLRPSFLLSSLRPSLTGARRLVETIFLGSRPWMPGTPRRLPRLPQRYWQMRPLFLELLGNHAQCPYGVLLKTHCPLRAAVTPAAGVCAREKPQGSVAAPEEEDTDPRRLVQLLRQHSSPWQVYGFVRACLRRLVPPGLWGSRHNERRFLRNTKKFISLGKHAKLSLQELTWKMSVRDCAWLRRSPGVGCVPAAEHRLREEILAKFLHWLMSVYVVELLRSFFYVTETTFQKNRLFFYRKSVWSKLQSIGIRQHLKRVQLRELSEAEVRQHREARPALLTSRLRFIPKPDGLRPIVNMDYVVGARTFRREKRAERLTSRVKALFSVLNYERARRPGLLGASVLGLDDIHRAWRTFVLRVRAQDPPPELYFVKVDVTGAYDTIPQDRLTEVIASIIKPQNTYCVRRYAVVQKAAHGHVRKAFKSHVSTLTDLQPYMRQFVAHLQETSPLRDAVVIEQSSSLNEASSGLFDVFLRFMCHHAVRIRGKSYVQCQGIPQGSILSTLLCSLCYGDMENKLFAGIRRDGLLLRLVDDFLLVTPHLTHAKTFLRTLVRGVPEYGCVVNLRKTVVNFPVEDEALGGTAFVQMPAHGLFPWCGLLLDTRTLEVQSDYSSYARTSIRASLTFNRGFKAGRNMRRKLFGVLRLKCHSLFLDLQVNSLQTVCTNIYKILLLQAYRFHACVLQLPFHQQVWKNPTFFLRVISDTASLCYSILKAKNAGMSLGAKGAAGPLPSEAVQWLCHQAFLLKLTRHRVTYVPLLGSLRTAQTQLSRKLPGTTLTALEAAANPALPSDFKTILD

Regarding `CN1CCN(CCC(=O)Nc2ccc3c(c2)C(=O)c2cc(NC(=O)CCN4CCN(C)CC4)ccc2-3)CC1`, the IC50 in [1] is 44 µM; in the experiment on CH1 [2], > 25 µM; with A2780 [4], > 25 µM; in the experiment on SK-OV-3 [5] it was > 25 µM. In addition, the inhibition result in experiment [3], in experiment [6] and in experiment [7] was “inactive” throughout.
`C[N+]1(CCC(=O)Nc2ccc3c(c2)C(=O)c2cc(NC(=O)CC[N+]4(C)CCC(O)CC4)ccc2-3)CCC(O)CC1` (stereo unspecified): the IC50 in the experiment on SK-OV-3 [8] was 4.7 µM; in [1], > 20 µM; with A2780 [10], 2.4 µM; in the experiment on CH1 [11], 1.95 µM. The inhibition result in experiment [3] and in experiment [6] was “inactive” each time. For the same compound, the inhibition result in [9] was “Weak inhibition”.
With `C[N+]1(CCC(=O)Nc2ccc3c(c2)C(=O)c2cc(NC(=O)CC[N+]4(C)CCCCC4CCO)ccc2-3)CCCCC1CCO` (stereo unspecified), the IC50 is > 20 µM in experiment [1], 3.15 µM in the experiment with CH1 [2], 5.2 µM with SK-OV-3 [5] and 5.2 µM in the experiment on A2780 [10]. Moreover, the inhibition entry in experiment [12] is “Significant”. Further, the inhibition entry in [3] and in [6] was “inactive” in each case.
